# High-throughput results from PubChem.
# Ecoli tolC: growth inhibitors of E. coli BW25113 tolC mutant | growth inhibition, % at 10 µM (by protocol) | 65,000 compounds, 2.2% hits | OD615 | AID 573;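 active means growth inhibition at or above a cutoff equal to the mean over every tested compound plus 3 SD, cut at about 60% in these data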;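 further: growth measured after 20 h incubation at 37 °C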
#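 test system = E. coli BW25113 ΔtolC::kan bacteria | medium = LB with kanamycin 50 µg/mL | signal = OD at 615 nm | schedule = 37 °C, 20 h exposure | evaluation = % inhibition of E. coli growth | compound dosing = one dose of 10 µM final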
# CYP2C9 inhib: human CYP2C9 inhibition | P11712 | 96,000 compounds, 20% hits | inhibition, % at 5 µM | CYP2C9 Supersomes, luciferin-H conversion, luminescence;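 active means blocking of liver enzyme CYP2C9 beyond about 50% at 5 µM, limit read from the data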
# Ecoli WT expand: blocks growth of wild type E. coli BW25113 | OD600 absorbance | growth inhibition, % at 100 µM | 98,000 compounds, 0.15% hits | AID 710;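 active means growth inhibition above about 50% at one test dose, limit read from the data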;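 further: growth measured after 20 h incubation at 37 °C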
# CYP2C19 activ: increases human CYP2C19 enzyme activity; 96,000 tested, under 10 active; AID 1025; recombinant CYP2C19, luciferin-H EGE luminescence; active compounds read high; 0 = fully inhibited enzyme, 1 = untreated enzyme; activation factor at 5 µM;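 active means activation factor of at least 2 at 5 µM in the primary screen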
# Target sequence (P33261 whole entry, looked up): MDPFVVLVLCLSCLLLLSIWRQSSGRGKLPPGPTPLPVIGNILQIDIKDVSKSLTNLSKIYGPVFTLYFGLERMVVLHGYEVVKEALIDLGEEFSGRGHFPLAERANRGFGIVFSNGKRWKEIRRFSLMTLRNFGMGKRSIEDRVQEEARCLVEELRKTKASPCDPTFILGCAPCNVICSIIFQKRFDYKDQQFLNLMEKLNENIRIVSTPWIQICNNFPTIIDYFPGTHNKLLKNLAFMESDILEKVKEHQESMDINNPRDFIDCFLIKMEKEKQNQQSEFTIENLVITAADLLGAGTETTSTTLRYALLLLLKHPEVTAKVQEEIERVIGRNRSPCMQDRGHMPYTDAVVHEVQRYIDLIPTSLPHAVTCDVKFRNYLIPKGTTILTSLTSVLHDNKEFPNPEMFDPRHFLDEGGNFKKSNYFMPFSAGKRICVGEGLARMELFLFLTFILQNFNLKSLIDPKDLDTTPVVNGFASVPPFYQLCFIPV
# CYP2C9 act: CYP2C9 (human) activation | recombinant CYP2C9, luciferin-H conversion, luminescence; active compounds read high; factor 1 = untreated enzyme, 0 = blocked | activation factor at 5 µM | P11712 | AID 1024 | 96,000 compounds, 1.4% hits;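 active means activation factor of 2 or more for CYP2C9 at a 5 µM dose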
# CYP2C19 inhib: human CYP2C19 inhibition; P33261; CYP2C19 Supersomes, luciferin-H EGE luminescence, 30 min; inhibition, % at 5 µM; 96,000 compounds, 21% hits; AID 778;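 active means CYP2C19 inhibition above a set limit at 5 µM in the primary screen, cut at about 50% in these data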
# A number is an active result; – = inactive; · = no result shown. Most compounds without a hit are left out; they make up all but 29% or so of the library.
SMILES,Ecoli tolC,CYP2C9 inhib,Ecoli WT expand,CYP2C19 activ,CYP2C9 act,CYP2C19 inhib
Cc1ccc(S(=O)(=O)N/N=C2/CC(c3ccccc3)Oc3ccccc32)cc1[N+](=O)[O-] (stereo not given),·,99,–,–,–,67
Cc1cccc(OCCC(=O)Nc2ccc(S(=O)(=O)N3CCCC3)cc2)c1,–,66.9,–,–,–,–
Cn1ncc(Cl)c1C(=O)N1CCc2ccccc21,–,–,–,–,–,–
CCOC(=O)CSc1ncc(OC)c(Sc2ccc(Cl)cc2)n1,·,57.5,–,–,–,–
Cc1cc(C(=O)CSc2nnc(N)s2)c(C)n1CCc1ccc(F)cc1,–,88,–,–,–,96
O=C(NCCCCc1ccccc1)C1CC(c2ccccc2[N+](=O)[O-])=NO1 (stereo not given),·,–,–,–,–,51
CC1(C)CC2CC(C)(CN2C(=O)COC(=O)Cn2[nH]c(=O)c3ccccc3c2=O)C1 (stereo not given),–,–,–,–,–,–
Cn1c(SCC(=O)N2CCc3ccccc32)nc2cccnc21,–,–,–,–,–,82
Cc1ccc2[nH]c3c(c2c1)CC/C(=C/c1ccccc1)C3=O,·,–,–,–,–,–
CCOc1ccccc1C1CC(c2ccc(F)cc2)Nc2nc(N)nn21 (stereo not given),–,–,–,–,–,65
Cc1cc(C)cc(-c2nnc(SCC(=O)NCc3cccs3)o2)c1,–,–,–,–,–,–
CCC(C)(C)n1nnnc1C(c1cc(OC)c(OC)c(OC)c1)N1CCN(c2ccccc2)CC1 (stereo not given),–,–,–,–,–,–
CCn1c(CNC(=O)c2cccc(C)c2)nnc1SCC(=O)NC1CCCCC1C (stereo not given),·,–,–,–,–,–
CCN(CC)S(=O)(=O)c1csc(C(=O)Nc2ccccn2)c1,–,80.7,–,–,–,66.9
CCOc1ccccc1NC(=O)c1cc(Cl)ccc1NC(=O)c1ccco1,–,–,–,–,–,–
O=C(Nc1nnc(CC(=O)N2CCOCC2)s1)C1COc2ccccc2O1 (stereo not given),–,–,–,–,–,–
CC(O)CNc1nc2c(c(=O)n(C)c(=O)n2C)n1Cc1cccc(Br)c1 (stereo not given),–,60,–,–,–,–
O=C(NCc1ccc(F)cc1)C1CCC(=O)N1CCc1ccccc1 (stereo not given),–,–,–,–,–,–
O=C(O)c1cc(S(=O)(=O)N2CCOCC2)ccc1N1CCOCC1,·,–,–,–,–,–
COc1ccc(CCNC(=O)c2ccc(=O)[nH]n2)cc1OC,–,–,–,–,–,–
CC(C)NC(=S)NN(c1ccccc1)c1ccccc1,·,51,–,–,–,62
CCOc1ccc(C(=O)c2cccs2)cc1,–,–,–,–,–,73
CC(O)CNc1nc2c(c(=O)n(C)c(=O)n2C)n1C/C=C/c1ccccc1 (stereo not given),–,–,–,–,–,–
O=c1[nH]c2cc3c(cc2cc1CN(Cc1ccccc1)Cc1nnnn1Cc1ccco1)OCCO3,–,–,–,–,–,–
COC(=O)c1ccc2c(=O)n(CCCCCC(=O)NCc3ccccc3)c(=O)[nH]c2c1,·,51,–,–,–,–
SMILES,Ecoli tolC,CYP2C9 inhib,Ecoli WT expand,CYP2C19 activ,CYP2C9 act,CYP2C19 inhib
O=C(Cc1ncc(C(F)(F)F)cc1Cl)N1CCN(c2ccc(F)cc2)CC1,·,–,–,–,3.5,51
COc1ccc(OC(C)C(=O)N2CCOCC2)cc1 (stereo not given),–,–,–,–,–,–
COC(=O)c1ccc(NC(=O)COc2ccc(S(=O)(=O)N3CCCCC3)cc2)cc1,·,64.2,–,–,–,–
Cn1c(-c2ccc(Br)o2)nc2ccccc21,–,–,–,–,–,75
O=C(COC(=O)c1cccnc1Nc1cccc(C(F)(F)F)c1)NCCN1C(=O)CSC1=O,–,97,–,–,–,63
CCOC(=O)c1sc(NC(=O)c2ccc3ncsc3c2)nc1C,–,–,–,–,–,–
O=C(CCN1c2ccccc2Sc2ccccc21)OCc1nnc(-c2ccccc2)o1,–,95,–,–,–,96
CC1Cc2cc(-c3csc(NC(=O)Cc4ccccc4)n3)ccc2N1S(C)(=O)=O (stereo not given),·,58.1,–,–,–,–
COc1cccc(/C=N/n2cncn2)c1OCC#N,–,–,–,–,–,77.6
Cc1ccc(-n2nnnc2SCn2nnc3ccccc3c2=O)c(C)c1,·,–,–,–,–,–
CCn1c(SCC(=O)c2ccc(C)cc2)nnc1-c1ccncc1,·,–,–,–,–,–
Cc1c(Br)cc(C(=O)NCCCN2CCOCC2)c(C)c1C,–,–,–,–,–,–
CCOc1ccc2nc(NC(=O)C(NS(=O)(=O)c3cccc4nsnc34)C(C)C)sc2c1 (stereo not given),·,–,–,–,–,70
CCOC(=O)Nc1ccc(S(=O)(=O)NCc2ccccc2)cc1,–,–,–,–,–,–
COC(=O)c1cnn(-c2nc3c(C)cccc3s2)c1C,·,–,–,–,–,–
COc1cccc(C(=O)CN2C(=O)C(C)(C)Oc3ccc(C(=O)N4CCCCCC4)cc32)c1,–,67,–,–,–,–
Cc1ccc(Sc2cc(Cl)nc(N)n2)cc1,·,–,–,–,–,–
CCCC(=O)Nc1ccc(C(=O)Nc2nc(CC(=O)OCC)cs2)cc1,·,–,–,–,–,–
COc1ccc(-c2nc(Cc3ccc(Cl)cc3)no2)cc1OC,·,–,–,–,–,–
